The target in experiment [1] is T1, Alpha-2C adrenergic receptor (Homo sapiens) (UniProt P18825).
T1 sequence (whole entry): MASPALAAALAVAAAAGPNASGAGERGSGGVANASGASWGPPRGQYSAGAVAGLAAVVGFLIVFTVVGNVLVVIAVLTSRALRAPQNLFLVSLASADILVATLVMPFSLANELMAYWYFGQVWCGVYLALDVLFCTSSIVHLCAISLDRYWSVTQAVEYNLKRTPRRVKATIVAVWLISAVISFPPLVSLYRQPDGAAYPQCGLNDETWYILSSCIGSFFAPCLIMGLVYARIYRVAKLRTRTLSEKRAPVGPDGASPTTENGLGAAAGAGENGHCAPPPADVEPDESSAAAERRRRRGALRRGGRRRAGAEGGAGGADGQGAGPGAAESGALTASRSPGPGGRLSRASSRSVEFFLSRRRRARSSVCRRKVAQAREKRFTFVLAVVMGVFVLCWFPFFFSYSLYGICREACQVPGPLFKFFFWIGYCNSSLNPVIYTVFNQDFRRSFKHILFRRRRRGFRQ
The experiment in a line: Agonist activity at human Alpha-2C adrenoceptor expressed in CHO cells assessed as induction of extracellular acidification by microphysiometry relative to (-)noradrenaline. Format: functional, cell-based. An outline of the steps: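 Cytosensor microphysiometry on CHO cells stably expressing one human α2-AR subtype, seeded at 3 × 10⁵ cells/cup and grown 24 h at 37 °C. Cells were perfused with bicarbonate-free DMEM and exposed to agonist for 4 min, with 30 min washes between exposures. The read-out is the change in acidification rate: peak after agonist minus the mean of three prior readings. […] Mean ± SEM, 3–6 experiments.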

Experiment [2] has as its target T2, Alpha-2A adrenergic receptor (Homo sapiens, UniProt P08913).
T2 sequence (P08913 whole entry): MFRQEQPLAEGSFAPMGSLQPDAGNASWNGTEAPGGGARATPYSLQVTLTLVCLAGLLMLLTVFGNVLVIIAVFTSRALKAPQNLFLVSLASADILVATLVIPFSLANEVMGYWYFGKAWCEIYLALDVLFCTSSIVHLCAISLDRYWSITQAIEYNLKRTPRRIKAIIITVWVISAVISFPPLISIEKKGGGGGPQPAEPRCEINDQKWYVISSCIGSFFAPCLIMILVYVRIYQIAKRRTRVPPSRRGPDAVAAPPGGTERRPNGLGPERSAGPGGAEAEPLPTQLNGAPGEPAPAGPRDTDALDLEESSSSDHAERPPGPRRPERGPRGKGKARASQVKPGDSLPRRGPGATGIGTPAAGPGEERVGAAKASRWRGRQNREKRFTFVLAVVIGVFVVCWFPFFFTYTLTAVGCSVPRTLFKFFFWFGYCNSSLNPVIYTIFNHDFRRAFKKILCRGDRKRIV
The experiment in a line: Displacement of [3H]RX821002 from human alpha2A adrenoceptor expressed in CHO cells. The format is cell-based. An outline of the steps: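 Crude membranes from CHO cells expressing human α2A-AR were incubated in Tris-Mg buffer (50 mM Tris-HCl, 0.5 mM MgCl₂, pH 7.5). Ki came from one- or two-site nonlinear regression and is given as pKi.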

Experiment [3] deals with T3, Alpha-2A adrenergic receptor (Homo sapiens) (UniProt P08913).
T3 sequence (whole entry): T2 sequence (P08913 whole entry)
The experiment in a line: Antagonist activity at human alpha2A adrenoceptor expressed in CHO cells assessed as effect on agonist-induced extracellular acidification by microphysiometry. Format: functional, cell-based. An outline of the steps: (§1)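 CHO cells stably expressing one human α2-AR subtype were run on the Cytosensor microphysiometer with bicarbonate-free DMEM perfusion. […] Kb = M/(concentration ratio − 1), where the ratio is EC50 with antagonist over EC50 without. Reported as pKb, mean ± SEM of 3–6 experiments.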

The target of experiment [4] is T4, Alpha-2B adrenergic receptor (Homo sapiens, UniProt P18089).
T4 sequence (P18089 whole entry): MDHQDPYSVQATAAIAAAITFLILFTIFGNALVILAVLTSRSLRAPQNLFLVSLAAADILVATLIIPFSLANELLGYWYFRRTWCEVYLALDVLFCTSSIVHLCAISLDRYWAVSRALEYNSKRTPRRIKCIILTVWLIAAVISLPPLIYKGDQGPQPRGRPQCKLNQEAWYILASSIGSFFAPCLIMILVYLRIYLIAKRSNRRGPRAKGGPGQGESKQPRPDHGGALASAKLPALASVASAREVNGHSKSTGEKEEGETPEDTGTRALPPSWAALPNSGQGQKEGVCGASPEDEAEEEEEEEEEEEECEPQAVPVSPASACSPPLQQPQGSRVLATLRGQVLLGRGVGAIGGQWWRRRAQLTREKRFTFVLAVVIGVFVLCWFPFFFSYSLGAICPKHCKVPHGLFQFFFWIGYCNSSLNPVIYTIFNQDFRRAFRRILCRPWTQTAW
The experiment in a line: Displacement of [3H]RX821002 from human alpha2B adrenoceptor expressed in CHO cells. Format: cell-based. An outline of the steps: (§2)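 Buffer was Tris-Mg (50 mM Tris-HCl, 0.5 mM MgCl2, pH 7.5), competitor 10^-9 to 10^-4 M, 30 min at room temperature. Bound ligand was filtered and counted. Ki by nonlinear one- or two-site fit, reported as pKi.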

Experiment [5] addresses T4, Alpha-2B adrenergic receptor. The experiment in a line: Agonist activity at human alpha2B adrenoceptor expressed in CHO cells assessed as induction of extracellular acidification by microphysiometry.
Experiment [6] deals with T5, Alpha-2C adrenergic receptor (Homo sapiens, UniProt P18825).
T5 sequence (P18825 whole entry): T1 sequence (whole entry)
The experiment in a line: Displacement of [3H]RX821002 from human Alpha-2C adrenoceptor expressed in CHO cells. Format: cell-based. An outline of the steps:
as §2

Experiment [7] concerns the target T5, Alpha-2C adrenergic receptor. The experiment in a line: Agonist activity at human Alpha-2C adrenoceptor expressed in CHO cells assessed as induction of extracellular acidification by microphysiometry. Format: functional, cell-based. A digest of the protocol:
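Cytosensor microphysiometry on CHO cells stably expressing one human α2-AR subtype, seeded at 3 × 10⁵ cells/cup and grown 24 h at 37 °C. Cells were perfused with bicarbonate-free DMEM and exposed to agonist for 4 min, with 30 min washes between exposures. The read-out is the change in acidification rate: peak after agonist minus the mean of three prior readings. Mean ± SEM, 3–6 experiments.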

Experiment [8] has as its target T6, Alpha-2B adrenergic receptor (Homo sapiens) (UniProt P18089).
T6 sequence (whole entry): T4 sequence (P18089 whole entry)
The experiment in a line: Antagonist activity at human alpha2B adrenoceptor expressed in CHO cells assessed as effect on agonist-induced extracellular acidification by microphysiometry. The format is functional, cell-based. A digest of the protocol: as §1

Experiment [9] addresses T2, Alpha-2A adrenergic receptor. The experiment in a line: Agonist activity at human alpha2A adrenoceptor expressed in CHO cells assessed as induction of extracellular acidification by microphysiometry. Format: functional, cell-based. An outline of the steps:
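CHO cells stably expressing human α2A-AR were seeded at 3 × 10⁵ cells/cup and held 24 h at 37 °C under 5% CO₂. They were then perfused at 100 μL/min with bicarbonate-free DMEM containing glutamine and NaCl. Agonist exposure lasted 4 min, with 30 min washes between exposures.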

The target of experiment [10] is T6, Alpha-2B adrenergic receptor (Homo sapiens). As to conditions: CHO.
The subject of experiment [11] is Mus musculus. The experiment in a line: Enhancement of morphine-induced analgesic effect in CD1 mouse at 0.05 mg/kg, ip administered 15 mins before morphine dosing measured 30 to 240 mins post morphine challenge by radiant heat tail flick test. The format is functional, organism-based. Further details: dose 0.05 mg/kg. A digest of the protocol:
(§3)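 Male CD-1 mice (25–35 g) received test agent 0.05 mg/kg ip or vehicle 15 min before morphine 5 mg/kg sc. Radiant-heat tail-flick to the lower third of the tail; baseline latency (2–3 s) is the mean of two trials. Latencies were read at 30, 60, 90, 120 and 240 min and expressed as %MPE. 7–8 mice per group, mean ± SEM.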

The subject of experiment [12] is Mus musculus. The experiment in a line: Analgesic effect in CD1 mouse at 0.05 mg/kg, ip by radiant heat tail flick test. Format: functional, organism-based. Details: dose 0.05 mg/kg. An outline of the steps:
as §3

Molecules are shown by their SMILES. The source made the active and inactive calls. The rule behind the calls is not given here.

Take `C[C@@H](Oc1ccccc1-c1ccccc1)C1=NCCN1`: in [1], the Intrinsic activity is 0.7.

Regarding `CC(Oc1ccccc1C1CC1)C1=NCCN1` (racemic), the Ki is 22.9 nM in experiment [2], 309 nM in experiment [4] and 79.4 nM in [6]. The pKb in [3] was determined as 7. Also, the values for the EC50 in experiment [5] and in experiment [7] were 3.16 µM and 39.8 nM, respectively. In addition, in [1], the Intrinsic activity stood at 0.9.

`CC(Oc1ccccc1-c1ccccc1)C1=NCCN1` (racemic): in experiment [1], the Intrinsic activity turned out to be 0.8.

`C[C@@H](Oc1ccccc1-c1cccc([N+](=O)[O-])c1)C1=NCCN1`: the figures for the pKb in experiment [3] and in experiment [8] were 7.11 and 6.07, respectively. In addition, the Intrinsic activity in experiment [1] was 0.8.

As to `C[C@H](Oc1ccccc1-c1ccsc1)C1=NCCN1`, the Ki was 44.7 nM in experiment [2], 447 nM in experiment [4] and 126 nM in experiment [6]. The EC50 in experiment [9] was 63.1 nM; in experiment [5], 1 µM; in [7], 6.31 nM. Moreover, in [1], the Intrinsic activity is 0.9.

`CC(Oc1ccccc1-c1ccsc1)C1=NCCN1` (racemic): the Intrinsic activity in [1] was found to be 0.85. Moreover, the pEC50 result in experiment [10] was “inactive”.

Regarding `C[C@@H](Oc1ccccc1-c1cccc(O)c1)C1=NCCN1`, the results for the Ki in experiment [2], in experiment [4] and in experiment [6] were 39.8 nM, 316 nM and 31.6 nM, respectively. Also, the pKb is 6.4 in experiment [3] and 5.67 in [8]. In addition, the EC50 in experiment [7] is 25.1 nM. Moreover, the Intrinsic activity in [1] worked out at 1.

In the case of `C[C@H](Oc1ccccc1-c1cccc(O)c1)C1=NCCN1`, the Ki is 97.7 nM in [2], 1000 nM in [4] and 112 nM in [6]. Further, the figures for the pKb in [3] and in [8] were 6 and 5.5, respectively. Further, the EC50 in experiment [7] was 2510 nM. Further, the Intrinsic activity in [1] was 0.65.

As to `CC(Oc1ccccc1-c1cccc([N+](=O)[O-])c1)C1=NCCN1` (racemic), the pKb is 6.8 in experiment [3] and 5.9 in [8]. Moreover, in experiment [1], the Intrinsic activity is 0.6.

For the compound `CC(Oc1ccccc1-c1cccc(O)c1)C1=NCCN1` (racemic), the pKb in experiment [3] turned out to be 6.2. Moreover, the Intrinsic activity in experiment [1] is 1.15.

`C[C@H](Oc1ccccc1-c1cccc([N+](=O)[O-])c1)C1=NCCN1`: the pKb is 7.35 in experiment [3] and 5.93 in experiment [8]. Besides, the Intrinsic activity in experiment [1] came out at 0.45.

For `Clc1cccc(Cl)c1NC1=NCCN1`, the Intrinsic activity in [1] was 0.6.

For `C[C@@H](Oc1ccccc1-c1ccsc1)C1=NCCN1`, the Ki is 166 nM in experiment [2], 708 nM in experiment [4] and 316 nM in experiment [6]. The figures for the EC50 in experiment [9] and in experiment [7] were 3160 nM and 100 nM, respectively. Also, the Intrinsic activity in experiment [1] was found to be 0.7. Also, the pEC50 entry in experiment [10] was “inactive”.

For `C[C@@H](Oc1ccccc1C1CC1)C1=NCCN1`, the values for the Ki in experiment [2], in experiment [4] and in [6] were 44.7 nM, 562 nM and 126 nM, respectively. Further, the pKb in experiment [3] turned out to be 6.9. Also, the EC50 in [7] is 126 nM. Also, the Intrinsic activity in [1] was 0.5. Also, the result in the experiment with Mus musculus [11] was Active. The outcome in the experiment with Mus musculus [12] was inactive. Moreover, the pEC50 result in experiment [10] is “inactive”.

As to `C[C@H](Oc1ccccc1C1CC1)C1=NCCN1`, the Ki was 20.9 nM in [2], 263 nM in experiment [4] and 63.1 nM in [6]. Moreover, in experiment [3], the pKb is 7.7. Further, the EC50 is 3.16 µM in [5] and 35.5 nM in experiment [7]. Also, in experiment [1], the Intrinsic activity is 0.9. In addition, the outcome in the experiment on Mus musculus [11] was Active. Also, in the experiment on Mus musculus [12], the outcome was inactive.

With `C[C@H](Oc1ccccc1-c1ccccc1)C1=NCCN1`, the Intrinsic activity in [1] came out at 0.9.

The values are drawn from ChEMBL document CHEMBL1275329, “Fruitful adrenergic α(2C)-agonism/α(2A)-antagonism combination to prevent and contrast morphine tolerance and dependence” (J Med Chem, 2010).
